An excerpt weighted towards active compounds, which were near 2.2% of everything screened.
MDM2 E3 inh: MDM2-luciferase reporter signal enhancers, primary screen, MDM2 E3 ligase inhibitor project, cell-based, luminescence, 1536-well; 0.11% of 210,000 active; E3 ubiquitin-protein ligase Mdm2 (Homo sapiens), Q00987; cell-based MDM2 ubiquitination luciferase reporter, 2 h; 0 = plate control, 100 = twice control, blank-subtracted; signal enhancement, % at 5 µM; AID 1230, 2008;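 active = signal enhancement of 30% or more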;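 also: luminescence tracks abundance of the self-degrading MDM2-luciferase fusion protein; higher signal means inhibition of MDM2 E3 ligase activity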
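Buffer or medium: Cells held in DMEM | Assay system: Stable mammalian line carrying autodegrading MDM2–luciferase fusion reporter | Quantity: 2000 cells/well | Times: 4 h settle plus 2 h compound, 37 °C | Doses: One concentration, 5 µM, with 0.2% DMSO | Technique: Luminescence with SteadyLite reagent, 15 min at room temperature | Benchmarks: Plate controls and plate blanks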
Insulin prom up: insulin promoter activators in MIN6 cells, imaging, high-content screening, mouse beta cells. MIN6 insulin promoter-GFP reporter; stronger effect = higher value. z-score at 5 µM. 0.3% of 190,000 active. AID 1625, 2009;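 active = z-score above 3 at 5 µM with at least 500 cells counted in the well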
Wee1 degr inh: Wee1 degradation inhibitors, primary screen, cell-based, HeLa, Wee1K328M-luciferase, luminescence; Wee1-like protein kinase (Homo sapiens), P30291; HeLa Luc-Wee1K328M stability; 100% = proteasome inhibitor MG132 effect; reporter increase, % at 5 µM; 1.2% of 220,000 active; AID 1321, 2008;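 active = activation above the mean of all tested compounds plus 3 SD, set per screening run, cut at about 8.8% in these data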;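 also: cells exposed to compound for 20 h before luminescence read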
Target sequence (P30291 whole entry K328M): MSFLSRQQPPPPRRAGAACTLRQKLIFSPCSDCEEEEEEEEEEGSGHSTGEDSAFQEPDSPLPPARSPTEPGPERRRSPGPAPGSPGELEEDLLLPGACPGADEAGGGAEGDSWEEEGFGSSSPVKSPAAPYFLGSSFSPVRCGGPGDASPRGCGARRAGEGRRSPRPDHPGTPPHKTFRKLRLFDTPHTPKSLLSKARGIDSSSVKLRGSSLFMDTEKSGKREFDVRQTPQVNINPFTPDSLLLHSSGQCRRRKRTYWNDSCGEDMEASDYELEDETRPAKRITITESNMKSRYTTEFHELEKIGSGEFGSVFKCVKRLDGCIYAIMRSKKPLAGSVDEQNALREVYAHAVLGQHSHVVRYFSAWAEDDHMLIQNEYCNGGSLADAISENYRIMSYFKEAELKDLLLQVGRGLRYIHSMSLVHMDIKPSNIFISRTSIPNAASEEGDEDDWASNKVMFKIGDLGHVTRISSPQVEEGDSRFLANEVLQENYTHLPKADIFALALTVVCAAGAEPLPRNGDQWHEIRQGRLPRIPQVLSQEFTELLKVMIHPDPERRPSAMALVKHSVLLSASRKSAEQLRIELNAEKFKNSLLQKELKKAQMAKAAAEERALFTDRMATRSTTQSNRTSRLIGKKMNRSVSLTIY
Hsp70 act: Hsp70 transcriptional activators, primary screen, cell-based, HeLa, Hsp70 promoter luciferase, luminescence, 10 µM; HeLa Hsp70 promoter luciferase reporter; scaled: vehicle 0, proteasome-inhibitor control 100%; activation, % at 10 µM; 0.04% of 200,000 active; AID 1203, 2008;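 active = activation above the mean across all tested compounds plus 3 SD, cutoff set per campaign, cut at about 5.5% in these data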
RBBP9 inh: human RBBP9 inhibitors, primary screen, biochemical, fluorescence polarization, FP-Rh probe, HTS. 0.2% of 220,000 active. AID 1515, 2009. recombinant RBBP9. inhibition, % at 7.94 µM. Serine hydrolase RBBP9 (Homo sapiens), O75884;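 active = inhibition above the campaign mean of all tested compounds plus 3 SD, cut at about 14% in these data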
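Controls: DMSO-treated enzyme wells and wells lacking RBBP9 | Material: RBBP9 protein | Technique: Fluorescence polarization | Replication: Single well per compound, no replicates | Buffer or medium: Tris-NaCl-Pluronic buffer, pH 8.0 | Timing: 30 min compound preincubation, 45 min probe labeling, 25 °C | Read-out basis: Percent inhibition from mP, scaled between DMSO and no-protein wells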
INS promoter inh: inhibitors of insulin promoter-driven GFP, primary screen, imaging, TRM-6 cells, eGFP reporter, cell count; reporter expression induced with tamoxifen; inhibition, % at 2 µM; 0.9% of 130,000 active; AID 1273, 2008;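 active = inhibition above the mean plus 3 SD, with well images judged a real hit on visual review, cut at about 60% in these data, passing the limit was not always enough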
Numbers stand for hits; i = inactive; ? = inconclusive; nt = no result shown.

SMILES | MDM2 E3 inh | Insulin prom up | Wee1 degr inh | Hsp70 act | RBBP9 inh | INS promoter inh
CCS(=O)(=O)N1Cc2ccccc2CC1C(=O)Nc1cccc(C)c1 (stereo not given) | i | i | 9.9 | i | i | i
COc1cc(NC(=O)c2cccs2)c(C(=O)OCC(=O)NC(C)c2ccccc2)cc1OC (stereo not given) | i | i | i | i | i | 70
CCCCOc1ccc(-n2nc(C)cc2C)nn1 | i | i | i | i | i | i
Cc1cc(C)n(CC(=O)N2c3ccccc3Sc3ccc(C(F)(F)F)cc32)n1 | i | i | i | i | i | ?
COc1ccc(F)cc1C(=O)C1CCCN(C(=O)CSc2ccccn2)C1 (stereo not given) | i | i | i | i | i | nt
CC(=O)N1CCN(Cc2nc3cc(NC(=O)c4ccccc4)ccc3n2C)CC1 | i | 3.4 | i | i | i | i
Cc1cc(S(N)(=O)=O)c(N)c(S(N)(=O)=O)c1 | i | i | i | nt | i | nt
CCOc1cc(-c2nc(-c3ccc(OC)cc3)no2)cc(OCC)c1OCC | i | i | i | i | i | i
O=c1c([N+](=O)[O-])c(N2CCCC2)c2ccccc2n1-c1ccccc1 | i | nt | i | i | i | nt
COc1cccc(CCC(=O)O)c1OC | i | nt | i | i | i | 88.9
CCC(CC)NC(=O)c1cccc(Oc2ccccc2)c1 | i | i | i | i | i | nt
CCCCSc1nc(C)cc(C)c1S(=O)(=O)c1ccccc1C | i | nt | i | i | i | i
CCOc1ccc(OCCN2CCCCC2)cc1 | i | i | i | i | i | 62
Oc1ccc(-c2nc3ccccc3s2)c(O)c1 | i | i | i | nt | i | nt
O=C(Cn1c(=O)c2sccc2n(Cc2cccc([N+](=O)[O-])c2)c1=O)NCCc1ccccc1 | i | i | i | i | i | i
O=C(Nc1ccc(CN2CCOCC2)cc1)c1cc2ccccc2o1 | i | i | 10 | i | i | i
Cc1cccc(C)c1NC(=S)N(Cc1ccccc1)Cc1cccs1 | i | i | i | i | i | i
Cc1cccn2cc(CCNC(=O)c3ccc(Br)o3)nc12 | i | i | i | i | i | nt
Cc1cc(C)n2c(SCc3c(C)noc3C)nnc2n1 | i | i | i | i | i | 80
Cc1ccn(CC(C)C(=O)O)n1 (stereo not given) | i | i | 9.6 | i | i | nt
Cc1nnc(SCCN2CCOCC2)c2nn(-c3ccccc3F)c(C)c12 | 78.8 | i | i | i | i | i
O=C(Nc1ccc([N+](=O)[O-])cn1)c1ccc(Br)o1 | i | i | 10 | i | i | i
CCn1c(COc2cccc3ccccc23)nnc1SCC(=O)OC1CCCCC1 | i | i | i | i | i | i
CCCC1/C(=N/O)CC(c2ccccc2)NC1c1ccccc1 (stereo not given) | i | i | 9.1 | i | i | i
CCOC(=O)CC(NC(=O)Cn1nnc(-c2ccccc2F)n1)c1ccccc1Cl (stereo not given) | i | i | i | i | i | i
SMILES | MDM2 E3 inh | Insulin prom up | Wee1 degr inh | Hsp70 act | RBBP9 inh | INS promoter inh
Cc1cc(NC(=O)CSc2nc(N)c(NC(=O)c3ccco3)c(=O)[nH]2)no1 | i | i | i | nt | i | nt
CCC(=O)OCC(=O)c1c(N)n(Cc2ccccc2)c(=O)n(C)c1=O | i | 3.3 | i | i | i | i
CCN(CCn1cccn1)Cc1ccccc1OCC(O)CN1CCc2ccccc2C1 (stereo not given) | i | i | i | i | i | nt
CCOc1ccc(NC(=S)NCCCN2CCOCC2)cc1 | 34 | i | i | i | i | i
CC(C)CN(C(=O)COC(=O)c1c(Cl)ccc(Cl)c1Cl)C1CCS(=O)(=O)C1 (stereo not given) | i | i | 8.8 | i | i | nt
COc1ccc(C)cc1N(CC(=O)Nc1ccc2c(c1)OCCO2)S(C)(=O)=O | i | i | i | i | i | nt
CCN(CC)S(=O)(=O)c1cccc(C(=O)Nc2cccnc2)c1 | i | i | i | i | i | i
Cc1cc(C(=O)NN)c2cc(Br)ccc2n1 | i | nt | i | i | i | i
CCOC(=O)N1CCN(C2OC(=O)c3ccccc32)CC1 (stereo not given) | i | i | 9.7 | i | i | i
CCc1ccccc1NC(=O)CC1CS(=O)(=O)CC1CC(=O)Nc1ccccc1CC (stereo not given) | nt | i | i | i | i | i
COC(CNC(=O)c1ccc(Cn2c(=S)[nH]c3cc4c(cc3c2=O)OCO4)cc1)OC | i | 3.48 | i | i | i | i
COc1ccc(C(=O)Nn2cnnc2)cc1OC | i | 4.4 | i | nt | i | nt
Cc1cc(C)c(S(C)(=O)=O)c(N(C)N)n1 | i | i | i | i | i | 75
CCN(CC)c1ccc(C=C(c2nnnn2-c2ccc(C)cc2)c2nnnn2-c2ccc(C)cc2)cc1 | i | i | i | i | i | i
Cc1ccc(C(=O)COC(=O)c2ccc(O)cc2)cc1 | i | i | 10 | i | i | i
CNS(=O)(=O)c1cccc(C(=O)Nc2cccnc2)c1 | i | nt | 10.8 | i | i | i
CC(C)N(C(=O)NC(=O)NCC1CCCO1)S(C)(=O)=O (stereo not given) | i | i | 9.5 | i | i | nt
CCN(CC)C(c1ccc(F)cc1)c1nnnn1CC1CCCO1 (stereo not given) | i | i | i | i | i | 93
CCCCNC(=O)COC(=O)c1ccc(C)c(NC(=O)c2ccco2)c1 | i | i | i | i | i | i
COc1ccccc1C(=O)C1CCCN(C(=O)CSc2ccccn2)C1 (stereo not given) | i | i | 10 | i | i | nt
CCN(C(=O)COC(=O)c1cc(-c2ccccc2)nc2ccc(Br)cc12)C1CCS(=O)(=O)C1 (stereo not given) | i | i | 9.2 | i | i | nt
O=C(CCCn1cnc([N+](=O)[O-])n1)Nc1ccc(F)c(Cl)c1 | i | i | 9.9 | i | i | i
Cc1ccc2nc(-c3ccc(-c4ccccn4)s3)cn2c1 | i | i | i | nt | i | nt
CS(=O)(=O)N1CCC(C(=O)Nc2ccccc2)CC1 | i | i | i | i | i | i
CC(=O)Oc1ccc2c(c1)Oc1cc(OC(C)=O)ccc1C21OC(=O)c2ccccc21 | i | nt | i | i | 16 | nt
CC1CC(C)CN(C(=O)c2cccc3c2-c2ccccc2C3=O)C1 (stereo not given) | nt | 4 | i | nt | i | nt
CCc1ccc(NCc2nc3ccccc3c(=O)[nH]2)cc1 | i | i | i | i | i | i
O=C(NC1CCCC1)C1c2ccccc2C(=O)N1CCCN1CCOCC1 (stereo not given) | nt | i | i | i | i | 60

Screens as filed in PubChem.
